From ChEMBL document CHEMBL1765039, “Geminal dialkyl derivatives of N-substituted pantothenamides: synthesis and antibacterial activity” (2011)
≈ marks a conversion by molar mass, not a printed value.

How the values were obtained:
Staphylococcus aureus [1] = assay: Antibacterial activity against 10^6 CFU/ml methicillin or oxacillin-resistant Staphylococcus aureus ATCC 43300 after 18 hrs by NCCLS broth microdilution method; format: functional; details: ATCC 43300, 18 h
In short: (§1)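 Broth microdilution per NCCLS, in 96-well plates; strains grown on Trypticase soy media. Compounds dissolved in 10% (v/v) acetone in water, serially diluted to 0.5–256 µg/mL (10 levels, twofold). Wells inoculated with 10⁶ cfu/mL suspension, 37 °C for 18 h. MIC = lowest concentration with no visible growth, converted to µM by molecular weight; average of at least four separate experiments.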

Staphylococcus aureus [2] = assay: Antibacterial activity against 10^6 CFU/ml oxacillin-susceptible Staphylococcus aureus ATCC 29213 after 18 hrs by NCCLS broth microdilution method; format: functional; details: ATCC 29213, 18 h; in short: as §1
Klebsiella pneumoniae = assay: Antibacterial activity against Klebsiella pneumoniae 13883 at 150 ug/ml after 24 hrs by agar diffusion method; format: functional; details: Klebsiella pneumoniae, 13883, 24 h, read-out: DIZ
In short: (§2)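 Agar diffusion per NCCLS. Mueller-Hinton agar plates were swab-inoculated and dried 5 min. Sterile 1 cm discs were loaded with compound solution and placed on the plates. Incubation was 24 h at 37 °C (A. baumannii, E. coli, K. pneumoniae, S. aureus) or 30 °C (B. subtilis). Read-out was inhibition zone diameter, with ampicillin as positive control.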

Staphylococcus aureus [3] = assay: Antibacterial activity against Staphylococcus aureus 29213 at 150 ug/ml after 24 hrs by agar diffusion method; format: functional; details: Staphylococcus aureus, 29213, 24 h; read-out: DIZ; in short: as §2
Acinetobacter baumannii = assay: Antibacterial activity against Acinetobacter baumannii 19606 at 150 ug/ml after 24 hrs by agar diffusion method; format: functional; details: Acinetobacter baumannii, 19606, 24 h, read-out: DIZ; in short: as §2
Escherichia coli = assay: Activity of Escherichia coli pantothenate kinase
In short: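 E. coli PanK, expressed and purified, at 278 nM in 50 mM Tris-HCl pH 7.6. Mix: ATP 1.5 mM, NADH 0.3 mM, phosphoenolpyruvate 0.5 mM, MgCl₂ 10 mM, KCl 20 mM, pyruvate kinase and lactate dehydrogenase (5 units each). Started by adding substrate (10–160). ADP formation was coupled to NADH loss, read at 340 nm, 25 °C. Kinetic parameters came from a Michaelis–Menten fit.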

SMILES | MIC (Staphylococcus aureus [1]) [µM] | MIC (Staphylococcus aureus [2]) [µM] | zone of inhibition at 150 µg/mL (Klebsiella pneumoniae) [mm] | zone of inhibition at 150 µg/mL (Staphylococcus aureus [3]) [mm] | zone of inhibition at 150 µg/mL (Acinetobacter baumannii) [mm] | Km (Escherichia coli) [µM] | kcat (Escherichia coli) [s⁻¹]
C=CCC(CO)(CC=C)[C@@H](O)C(=O)NCCC(=O)NCCCCC | 376 (≈ 128 µg/mL) | 376 (≈ 128 µg/mL) | < 11 | 16 | < 11 |  | 
CCCCCNC(=O)CCNC(=O)[C@H](O)[C@@](C)(CO)CC1CCC1 | 374 (≈ 128 µg/mL) | 374 (≈ 128 µg/mL) | < 11 | 16 | < 11 |  | 
CCCCCC[C@](C)(CO)[C@@H](O)C(=O)NCCC(=O)NCCCCC | > 715 | > 715 | < 11 | 16 | < 11 |  | 
CCCCCNC(=O)CCNC(=O)[C@H](O)[C@@](C)(CO)CCC | 13 (≈ 4.11 µg/mL) | 13 (≈ 4.11 µg/mL) | < 11 | 16 | < 11 |  | 
CCCCCCCCCNC(=O)CCNC(=O)[C@H](O)C(C)(C)CO | 0.4 (≈ 0.138 µg/mL) | 0.4 (≈ 0.138 µg/mL) | < 11 | 16 | < 11 |  | 
CCCCCNC(=O)CCNC(=O)[C@H](O)[C@](C)(CC)CO | 7 (≈ 2.12 µg/mL) | 7 (≈ 2.12 µg/mL) | < 11 | 16 | < 11 |  | 
CCCCCNC(=O)CCNC(=O)[C@H](O)[C@@](C)(CO)CC(C)C | 51 (≈ 16.9 µg/mL) | 101 (≈ 33.4 µg/mL) | < 11 | 16 | < 11 |  | 
CCCCCNC(=O)CCNC(=O)[C@H](O)[C@@](C)(CO)CC1CC1 | 24 (≈ 7.88 µg/mL) | 24 (≈ 7.88 µg/mL) | < 11 | 16 | < 11 |  | 
CCCCCNC(=O)CCNC(=O)[C@H](O)C(C)(C)CO | 7 (≈ 2.02 µg/mL) | 7 (≈ 2.02 µg/mL) | < 11 | 16 | < 11 |  | 
C=CC[C@](C)(CO)[C@@H](O)C(=O)NCCC(=O)NCCCCCCCCC | 1 (≈ 0.371 µg/mL) | 1 (≈ 0.371 µg/mL) | < 11 | 16 | < 11 |  | 
C=CC[C@](C)(CO)[C@@H](O)C(=O)NCCC(=O)NCCCCC | 3.2 (≈ 1.01 µg/mL) | 3.2 (≈ 1.01 µg/mL) | < 11 | 16 | < 11 | 534 | 0.87
CCCCCNC(=O)CCNC(=O)[C@H](O)[C@@](C)(CO)Cc1ccccc1 | > 703 | > 703 | < 11 | 16 | < 11 |  | 
CCCCCNC(=O)CCNC(=O)[C@H](O)C(CO)(CCC)CCC | > 744 | > 744 | < 11 | 16 | < 11 |  | 
